ChEMBL document CHEMBL1275331, “Discovery of a novel 5-HT(3) antagonist/5-HT(1A) agonist 3-amino-5,6,7,8-tetrahydro-2-{4-[4-(quinolin-2-yl)piperazin-1-yl]butyl}quinazolin-4(3H)-one (TZB-30878) as an orally bioavailable agent for irritable bowel syndrome” (J Med Chem, 2010)
The source made the active and inactive calls. The rule behind the calls is not given here.

Tests used:
[1] = Drug level in Sprague-Dawley rat blood at 3 mg/kg, po after 8 hrs by HPLC analysis; format: ADME, organism-based; design: dose 3 mg/kg, route oral; conditions: whole blood, read-out: Drug uptake
In short: (§1)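 Total compound concentration was measured in brain and blood at 2, 4 and 8 h after a single oral 3 mg/kg dose. Brain/blood ratio was also derived. Values are mean ± SD of three rats.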

[2] = target: T1, 5-hydroxytryptamine receptor 1A (Homo sapiens) (UniProt P08908); assay: Agonist activity at human cloned 5HT1A receptor expressed in CHO cells assessed as stimulation of [35S]GTPgammaS binding at 900 uL after 30 mins by liquid scintillation counting; format: functional, cell-based
T1 sequence (whole entry): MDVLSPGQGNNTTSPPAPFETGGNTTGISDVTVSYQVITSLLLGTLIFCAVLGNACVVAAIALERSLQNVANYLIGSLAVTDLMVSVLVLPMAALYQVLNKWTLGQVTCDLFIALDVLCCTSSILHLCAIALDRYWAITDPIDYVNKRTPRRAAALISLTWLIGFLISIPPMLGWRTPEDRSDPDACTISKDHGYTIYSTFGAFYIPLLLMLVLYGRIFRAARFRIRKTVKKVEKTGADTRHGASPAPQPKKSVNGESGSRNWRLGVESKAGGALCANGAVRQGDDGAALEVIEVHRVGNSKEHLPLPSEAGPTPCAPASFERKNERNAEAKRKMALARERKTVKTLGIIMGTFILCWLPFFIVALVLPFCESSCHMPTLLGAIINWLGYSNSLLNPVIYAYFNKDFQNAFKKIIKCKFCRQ
In short: (§2)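 Membranes from CHO cells expressing human 5-HT1A were diluted in 20 mM HEPES/3 mM MgCl2/120 mM NaCl, pH 7.4. They were preincubated with 20 μM GDP and test drug for 20 min at 30 °C, then held on ice for 15 min. [35S]GTPγS (100 pM) was added for 30 min at 30 °C. Samples were filtered, washed with cold HEPES/MgCl2 buffer, and bound radioactivity counted; EC50 and Emax reported.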

[3] = Ratio of drug level in brain to blood in Sprague-Dawley rat at 3 mg/kg, po after 2 hrs; format: ADME, organism-based; design: dose 3 mg/kg, route oral
In short: (§3)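 Rats dosed 3 mg/kg orally; total compound levels measured in brain and blood at 2, 4 and 8 h, brain/blood ratio derived. Mean ± SD of three rats.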

[4] = Ratio of drug level in brain to blood in Sprague-Dawley rat at 3 mg/kg, po after 4 hrs; format: ADME, organism-based; design: dose 3 mg/kg, route oral; in short: as §3
Rattus norvegicus [5] = assay: […] activity in rat assessed as inhibition of 5HT-induced bradycardia at 10 ug/kg, iv by von Benzold-Jarisch reflex assay; format: functional
[6] = target: 5-hydroxytryptamine receptor 2A (Rattus norvegicus) (UniProt P14842); assay: Inhibition of rat 5HT2 receptor AT 0.1 uM
Chain of 5-hydroxytryptamine receptor 2A (Rattus norvegicus) (P14842 whole entry): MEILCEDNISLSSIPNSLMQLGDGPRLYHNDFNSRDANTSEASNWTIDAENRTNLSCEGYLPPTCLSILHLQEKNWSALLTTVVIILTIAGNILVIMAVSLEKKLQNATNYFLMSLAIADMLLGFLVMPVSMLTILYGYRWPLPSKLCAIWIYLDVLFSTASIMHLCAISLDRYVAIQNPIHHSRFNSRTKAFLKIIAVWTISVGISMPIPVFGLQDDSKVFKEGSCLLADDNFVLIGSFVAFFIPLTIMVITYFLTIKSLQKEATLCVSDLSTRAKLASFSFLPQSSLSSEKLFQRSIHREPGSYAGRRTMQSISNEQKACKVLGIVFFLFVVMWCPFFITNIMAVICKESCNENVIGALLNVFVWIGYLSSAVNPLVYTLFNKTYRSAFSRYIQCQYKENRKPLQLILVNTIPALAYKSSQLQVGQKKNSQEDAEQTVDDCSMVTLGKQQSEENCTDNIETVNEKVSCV

Rattus norvegicus [7] = assay: Induction of 5HT1A receptor-mediated lower lip retraction behavior in rat at 10 mg/kg, iv after 30 mins; format: functional, organism-based; design: dose 10 mg/kg
In short: (§4)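 Rats were conditioned to test procedures over 2 weeks and acclimated to the test cage for 1 h. Vehicle was saline containing diluted HCl. Lower lip retraction and flat body posture were scored on a 0–3 scale at 5, 10, 20 and 30 min after dosing.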

[8] = Drug level in Sprague-Dawley rat brain at 3 mg/kg, po after 4 hrs by HPLC analysis; format: ADME, organism-based; design: dose 3 mg/kg, route oral; conditions: read-out: Drug uptake; in short: as §1
[9] = Drug level in Sprague-Dawley rat brain at 3 mg/kg, po after 8 hrs by HPLC analysis; format: ADME, organism-based; design: dose 3 mg/kg, route oral; conditions: read-out: Drug uptake; in short: as §1
[10] = target: Adrenergic receptor alpha-1 (Rattus norvegicus) (UniProt P15823+P23944+P43140); assay: Inhibition of rat alpha1 adrenergic receptor at 0.1 uM
Rattus norvegicus [11] = assay: Induction of 5HT1A receptor-mediated behavioral activity in rat assessed as appearance of flat body posture at 10 mg/kg, iv after 30 mins; format: functional, organism-based; design: dose 10 mg/kg; in short: as §4
Rattus norvegicus [12] = assay: Effect on 5HT1A receptor-mediated hypothermic effect in rat assessed as change in rectal temperature at 10 mg/kg, iv after 30 mins; format: functional, organism-based; design: dose 10 mg/kg
In short: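 Rats were conditioned over 2 weeks and acclimated to the cage for 1 h before dosing (vehicle: saline with diluted HCl). Rectal temperature was recorded with a thermistor probe inserted 3 cm, before and 30 min after administration. The change in temperature was reported.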

[13] = Ratio of drug level in brain to blood in Sprague-Dawley rat at 3 mg/kg, po after 8 hrs; format: ADME, organism-based; design: dose 3 mg/kg, route oral; in short: as §3
[14] = target: T2, 5-hydroxytryptamine receptor 3A (Cavia porcellus) (UniProt O70212); assay: Inhibition of 5HT3 receptor-mediated contraction of guinea pig ileum at 1 umol/L after 20 mins relative to control; format: tissue-based
T2 sequence (whole entry): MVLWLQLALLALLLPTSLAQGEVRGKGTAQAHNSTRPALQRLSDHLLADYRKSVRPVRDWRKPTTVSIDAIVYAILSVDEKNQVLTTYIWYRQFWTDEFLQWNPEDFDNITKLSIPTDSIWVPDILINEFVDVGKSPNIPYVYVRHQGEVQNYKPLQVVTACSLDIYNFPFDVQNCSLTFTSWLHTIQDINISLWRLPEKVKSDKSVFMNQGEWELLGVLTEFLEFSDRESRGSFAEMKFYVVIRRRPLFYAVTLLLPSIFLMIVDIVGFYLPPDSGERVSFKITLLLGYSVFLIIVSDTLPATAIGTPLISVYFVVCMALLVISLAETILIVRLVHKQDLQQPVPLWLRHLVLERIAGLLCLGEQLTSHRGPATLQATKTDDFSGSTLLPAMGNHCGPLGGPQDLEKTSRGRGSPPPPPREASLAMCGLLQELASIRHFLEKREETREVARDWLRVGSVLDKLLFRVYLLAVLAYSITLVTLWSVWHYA
In short: (§5)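 Ileum strips in Tyrode solution at 37 °C, gassed 5% CO2/95% O2, isotonic contractions under 1 g load. After at least 3 stable contractions to 10 μM 2-methyl-5-HT, tissue exposed to compound or DMSO vehicle for 20 min, then 10 μM 2-methyl-5-HT re-added; contraction expressed as % inhibition of control.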

[15] = target: T3, 5-hydroxytryptamine receptor 1A (Homo sapiens, UniProt P08908); assay: Displacement of [3H]8-OH-DPAT from human 5HT1A receptor expressed in CHO cells by liquid scintillation counting; format: cell-based
T3 sequence (P08908 whole entry): T1 sequence (whole entry)
In short: (§6)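 CHO-cell membranes with human 5-HT1A were incubated with 0.25 nmol/L [3H]8-OH-DPAT (final) for 60 min at 27 °C. Buffer: 50 mM Tris-HCl, 10 mM MgSO4, 0.5 mM EDTA, 0.1% ascorbic acid, pH 7.4. Compound came from 270 μmol/L DMSO stock, diluted in buffer. Filtration was through GF/C presoaked in 0.3% polyethyleneimine, with two cold Tris washes. Run in duplicate or triplicate; percent inhibition of binding calculated.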

[16] = target: T3, 5-hydroxytryptamine receptor 1A; assay: Agonist activity at human cloned 5HT1A receptor expressed in CHO cells assessed as stimulation of [35S]GTPgammaS binding after 30 mins by liquid scintillation counting; format: functional, cell-based; in short: as §2
[17] = Drug level in Sprague-Dawley rat blood at 3 mg/kg, po after 2 hrs by HPLC analysis; format: ADME, organism-based; design: dose 3 mg/kg, route oral; conditions: whole blood, read-out: Drug uptake; in short: as §1
[18] = Drug level in Sprague-Dawley rat brain at 3 mg/kg, po after 2 hrs by HPLC analysis; format: ADME, organism-based; design: dose 3 mg/kg, route oral; conditions: read-out: Drug uptake; in short: as §1
[19] = target: T4, 5-hydroxytryptamine receptor 3A (Homo sapiens, UniProt P46098); assay: Displacement of [3H]BRL-43694 from human 5HT3 receptor expressed in HEK293 cells by liquid scintillation counting; format: cell-based
T4 sequence (P46098 whole entry): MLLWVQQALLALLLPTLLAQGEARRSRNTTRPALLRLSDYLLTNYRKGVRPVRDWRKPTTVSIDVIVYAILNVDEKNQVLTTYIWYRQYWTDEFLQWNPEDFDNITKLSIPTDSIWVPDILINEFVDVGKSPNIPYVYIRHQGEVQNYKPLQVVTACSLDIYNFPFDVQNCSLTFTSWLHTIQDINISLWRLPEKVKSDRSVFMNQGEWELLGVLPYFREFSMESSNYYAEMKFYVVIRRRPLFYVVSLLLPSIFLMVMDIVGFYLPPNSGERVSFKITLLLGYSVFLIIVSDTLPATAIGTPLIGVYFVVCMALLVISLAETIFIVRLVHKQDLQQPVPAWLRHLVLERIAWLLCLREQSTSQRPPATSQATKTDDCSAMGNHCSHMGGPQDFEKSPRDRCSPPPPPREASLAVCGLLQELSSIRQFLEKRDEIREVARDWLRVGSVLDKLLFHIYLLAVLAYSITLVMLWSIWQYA
In short: (§7)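 HEK-293 membranes expressing human 5-HT3 were incubated with 0.5 nmol/L [3H]BRL-43694 (final) for 60 min at 25 °C. Buffer: 50 mM Tris-HCl, 5 mM MgCl2, 1 mM EDTA, pH 7.5. Compound came from 270 μmol/L DMSO stock, diluted in buffer. Filtration was through GF/B presoaked in 0.5% polyethyleneimine, with two cold Tris washes. Run in duplicate or triplicate; percent inhibition calculated.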

[20] = Drug level in Sprague-Dawley rat blood at 3 mg/kg, po after 4 hrs by HPLC analysis; format: ADME, organism-based; design: dose 3 mg/kg, route oral; conditions: whole blood, read-out: Drug uptake; in short: as §1
[21] = target: T5, 5-hydroxytryptamine receptor 3A (Homo sapiens) (UniProt P46098); assay: Displacement of [3H]BRL-43694 from human 5HT3 receptor expressed in HEK293 cells at 100 nM by liquid scintillation counting; format: cell-based; in short: as §7
T5 sequence (whole entry): T4 sequence (P46098 whole entry)

[22] = target: T5, 5-hydroxytryptamine receptor 3A (Homo sapiens); assay: Displacement of [3H]BRL-43694 from human 5HT3 receptor expressed in HEK293 cells at 1000 nM by liquid scintillation counting; format: cell-based; in short: as §7
[23] = target: T1, 5-hydroxytryptamine receptor 1A (Homo sapiens); assay: Displacement of [3H]8-OH-DPAT from human 5HT1A receptor expressed in CHO cells at 100 nM by liquid scintillation counting; format: cell-based; in short: as §6
[24] = target: T1, 5-hydroxytryptamine receptor 1A (Homo sapiens); assay: Displacement of [3H]8-OH-DPAT from human 5HT1A receptor expressed in CHO cells at 1000 nM by liquid scintillation counting; format: cell-based; in short: as §6
[25] = target: T2, 5-hydroxytryptamine receptor 3A (Cavia porcellus); assay: Inhibition of 5HT3 receptor-mediated contraction of guinea pig ileum at 0.1 umol/L after 20 mins relative to control; format: tissue-based; in short: as §5

Row | Structure (SMILES) | concentration at 8 h [1] [nM] | Emax [2] [%] | Kp at 2 h [3] | Kp at 4 h [4] | concentration at 4 h [8] [nM] | concentration at 8 h [9] [nM] | Kp at 8 h [13] | inhibition [14] [%] | IC50 [15] [nM] | EC50 [16] [nM] | concentration at 2 h [17] [nM] | concentration at 2 h [18] [nM] | IC50 [19] [nM] | concentration at 4 h [20] [nM] | inhibition [21] [%] | inhibition [22] [%] | inhibition [23] [%] | inhibition [24] [%] | also measured
1 | Nn1c(CCCCN2CCN(c3ccc4ccccc4n3)CC2)nc2ccccc2c1=O | 28.3 | 94.7 | 7.11 | 6.59 | 367 | 204 | 7.65 | 90.1 | < 10 | 30.7 | 97.4 | 685 | 45.7 | 55.5 |  |  |  |  | inhibition in vivo at 0.01 mg/kg (Rattus norvegicus [5]): 21.9%; inhibition [6]: 78%; Activity (Rattus norvegicus [7]): Active; inhibition [10]: 63%; Activity (Rattus norvegicus [11]): Active; deltaT (Rattus norvegicus [12]): -1.9 °C
2 | Nn1c(=O)c2c(nc1[C@H]1CC[C@@H](N3CCN(c4ccc5ccccc5n4)CC3)CC1)CCCC2 |  |  |  |  |  |  |  |  |  |  |  |  |  |  | 19.6 | 87.3 | 42.3 | 91.5 | 
3 | Nn1c(=O)c2c(nc1[C@H]1CC[C@H](N3CCN(c4ccc5ccccc5n4)CC3)CC1)CCCC2 |  |  |  |  |  |  |  |  |  |  |  |  |  |  | 1.4 | 18.4 | 76.9 | 96.3 | 
4 | Nn1c(SCCCN2CCN(c3ccc4ccccc4n3)CC2)nc2c(c1=O)CCCC2 | 5.17 | 90.3 | 2.99 | 3.05 | 32.2 | 13 | 2.53 | 95.1 | 5.6 | 182 | 21.2 | 63.1 | 63.8 | 10.6 |  |  |  |  | inhibition [25]: 80%
